Kir21 inh = Kir2.1 (mouse) channel inhibition; HEK293-Kir2.1, FluxOR thallium flux fluorescence; hits give low values; P35561; B-score at 10 µM; actives 0.85% (n = 310,000); AID 1672;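 active = fluorescence ratio B-score at or below minus 3 SD of library scores, with starting-brightness B-score within 2 SD, cut at about -4.2 in these data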;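 also: channel flux triggered by added potassium and thallium sulfate stimulus; B-score of peak minus minimum fluorescence over baseline after thallium stimulus; more negative B-score means stronger Kir2.1 block with less thallium influx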
KCNK3 block = human KCNK3 channel inhibition, primary screen | CHO-KCNK3 thallium flux, FluxOR fluorescence; hits give low values | AID 602410 | B-score at 10 µM | actives 0.84% (n = 340,000) | O14649;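 active = B-score under library mean minus 4 SD, starting fluorescence ratio at most library mean plus 5 SD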;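 also: more negative B-score means stronger inhibition of thallium flux through KCNK3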
KCNQ1 block = blocks the human KCNQ1 potassium channel. CHO-K1 KCNQ1, FluxOR thallium flux fluorescence; hits give high values. B-score at 10 µM. P51787. AID 2642. actives 1.3% (n = 310,000);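 active = compounds whose thallium flux B-score, printed positive for inhibition, exceeds three library SD while starting fluorescence stays within three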;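 also: channel opened by potassium depolarization with thallium stimulus after 20 min compound exposure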
Target sequence (P51787 whole entry, looked up): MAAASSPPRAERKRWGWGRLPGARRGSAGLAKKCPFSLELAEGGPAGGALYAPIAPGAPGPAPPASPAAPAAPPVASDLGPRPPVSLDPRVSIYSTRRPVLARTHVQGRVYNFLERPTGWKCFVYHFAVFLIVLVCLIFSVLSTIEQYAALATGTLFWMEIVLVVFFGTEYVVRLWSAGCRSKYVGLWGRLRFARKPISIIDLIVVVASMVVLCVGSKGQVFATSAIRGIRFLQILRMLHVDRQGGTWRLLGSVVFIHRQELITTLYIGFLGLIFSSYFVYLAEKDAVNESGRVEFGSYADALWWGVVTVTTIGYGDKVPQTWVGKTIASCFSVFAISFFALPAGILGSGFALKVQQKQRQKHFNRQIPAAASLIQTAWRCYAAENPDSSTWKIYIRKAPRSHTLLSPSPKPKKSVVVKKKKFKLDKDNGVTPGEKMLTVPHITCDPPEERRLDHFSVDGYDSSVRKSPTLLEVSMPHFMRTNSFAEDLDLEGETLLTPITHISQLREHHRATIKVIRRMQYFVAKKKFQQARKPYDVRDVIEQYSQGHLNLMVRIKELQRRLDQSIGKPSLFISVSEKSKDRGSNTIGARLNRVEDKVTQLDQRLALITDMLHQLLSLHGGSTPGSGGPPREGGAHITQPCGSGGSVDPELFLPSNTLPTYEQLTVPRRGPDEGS
hERG rescue = hERG (human) protection from proarrhythmic block; actives 0.51% (n = 310,000); CHO-hERG, FluxOR thallium flux, dofetilide IC70 present; AID 1511; activation (rescue from dofetilide block), less the hit threshold, % at 10 µM; Q12809;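 active = activation above the mean of controls blocked by dofetilide plus 5 SD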;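 also: thallium influx through hERG after potassium depolarization seen as dye fluorescence rise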
KCNK9 block = human KCNK9 channel inhibition | B-score at 10 µM | HEK293 KCNK9, FluxOR thallium flux fluorescence; hits give low values | Q9NPC2 | actives 1.2% (n = 310,000);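 active = ratio B-score over 3 SD below the library mean, with starting fluorescence within 5 SD of its mean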;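 also: negative B-score means less thallium flux so channel inhibition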
KCNQ1 act = potentiates or activates the human KCNQ1 potassium channel; P51787; AID 2648; actives 0.35% (n = 310,000); B-score at 10 µM; CHO-K1 KCNQ1, thallium flux FluxOR fluorescence; hits give high values;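 active = fluorescence ratio B-score, a plate-corrected score, at least three library SD, with initial intensity B-score within 5 SD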
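Assay system: stable KCNQ1 CHO-K1 line; medium: assay buffer, equal DMSO in all wells; timing: 90 min dye loading and 20 min compound exposure, both at room temperature; technique: kinetic FluxOR thallium fluorescence, 10-s 1-Hz baseline, 110-s post-stimulus read; read-out basis: B score of baseline-normalized fluorescence ratio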
An asterisk follows results filed as active; i = inactive; . = not tested or not shown. A selection: hits, their analogues and other compounds. The true share with any hit is near 3.7%.

SMILES	Kir21 inh	KCNK3 block	KCNQ1 block	hERG rescue	KCNK9 block	KCNQ1 act
CCN1CCN(C(=O)CN(CC)S(=O)(=O)c2ccc(F)cc2)CC1	-1.4	i	i	-8	i	i
CCOc1ccccc1NC(=O)CSc1nc2ccccc2nc1N1CCOCC1	0.39	i	i	-12	i	i
O=C(COc1ccc(Br)cc1Cl)NC1CCN(Cc2ccccc2)CC1	-10*	i	i	-13	i	i
COC(=O)c1c(C)oc(C)c1S(=O)(=O)NCc1ccc(OC)cc1	-2.4	i	i	-3	i	i
CC1CCCCC12NC(=O)N(CC(=O)N1CCN(S(=O)(=O)/C=C/c3ccccc3)CC1)C2=O (centres undefined)	.	i	.	.	.	.
COc1ccccc1OCCNC(=O)CN1C(=O)NC2(CCCCC2)C1=O	.	i	.	.	.	.
COc1ccc(N2CCN(CC(=O)Nc3ccc(C)cc3)CC2)cc1	1.8	i	i	-3	i	i
CCC(C(=O)Nc1cc(F)ccc1F)n1nc(C)c2c(C)n(-c3ccc(C)cc3)nc2c1=O (centres undefined)	0.02	i	i	-9	i	i
O=C(N/N=C/c1cccnc1)c1cc(Br)ccc1O	-0.84	i	i	-2	i	i
Cc1ccc(S(=O)(=O)NC(CC(C)C)C(=O)Oc2ccc3c4c(c(=O)oc3c2)CCC4)cc1 (centres undefined)	-0.15	i	6*	-7	i	i
CCc1ccc(N=C2NC(=O)/C(=C/c3ccc(OCC(=O)O)cc3)S2)cc1	2	i	i	-8	i	i
O=C(NC(=S)N1CCN(C/C=C/c2ccccc2)CC1)c1c(F)cccc1F	0.01	i	i	-4	i	7*
Cc1cccc(/C=C2/S/C(=N/N=C3\CC4CCC3(C)C4(C)C)NC2=O)c1 (centres undefined)	0.73	i	i	14*	i	18*
O=c1c2c3nc4ccccc4nc3n(Cc3ccccc3)c2ncn1Cc1ccco1	.	i	.	.	.	.
COc1ccccc1-n1cnc2sc(C)c(C)c2c1=O	1.2	i	i	6.0*	i	i
COc1ccc(Cl)cc1NC(=O)CNCc1cccs1	1.4	i	i	-8	i	i
CN(C)c1oc(-c2ccccc2[N+](=O)[O-])nc1C#N	-0.09	i	i	4.7*	i	i
CC1CCCCC1n1c(=S)[nH]c2ccccc2c1=O (centres undefined)	0.02	i	i	1	i	19*
CC(C#N)Sc1ncnc2sc(-c3ccccc3)cc12 (centres undefined)	-0.74	i	6*	-4	i	i
Nc1cc(C(=O)c2cccs2)ccc1Cl	-0.01	i	i	-4	-6.8*	i
O=C1CN(C(=O)COC(=O)c2ccc[n+]([O-])c2)c2ccccc2N1	-1.2	i	i	-3	i	i
CC(C)(C)OC(=O)NCc1ccc(CNC(=O)c2[nH]cnc2C(=O)NCC(=O)OCc2ccccc2)cc1	0.09	i	i	-12	i	i
O=C(CCC1N=C2c3ccccc3N=C(SCc3ccc(Cl)cc3)N2C1=O)NCc1ccco1 (centres undefined)	-2.5	i	i	-17	-7.8*	i
COc1ccccc1NCC(=O)n1nc(C)cc1C	-0.67	i	i	6.7*	i	i
Cc1cccc(C)c1NC(=O)CCS(=O)(=O)c1ccc(Br)cc1	0.96	i	i	-5	i	i
SMILES	Kir21 inh	KCNK3 block	KCNQ1 block	hERG rescue	KCNK9 block	KCNQ1 act
N#C/C(=C\c1ccc(N2CCOCC2)o1)C(=O)NC1CCCCC1	-6.6	i	9*	-26	i	i
COc1cc(N2C(=O)c3ccccc3C2=O)c(Cl)cc1C(=O)OCC(=O)N(C)C	0.82	i	i	-9	i	i
COCCn1c(-c2ccc(OC)cc2)cnc1SCC(=O)Nc1ccc(OC)cc1OC	-0.93	i	6*	-6	i	i
Cc1cc(C)n(CC(O)COc2ccc(Cl)cc2Cl)n1 (centres undefined)	0.71	i	i	-1	i	i
CCOC(=O)C1CCN(C(=O)COc2ccc(Br)cc2Br)CC1	-2	i	i	-14	i	i
CN(C)C(=O)c1c2c(nc3ccccc13)CCCC2	-0.81	i	i	8.1*	i	i
O=C(c1cnn2c(C(F)(F)F)cc(-c3ccccc3)nc12)N1CCCCC1c1cccnc1 (centres undefined)	0.01	i	i	-3	i	i
CN(Cc1ccccc1)C(=O)COC(=O)c1ccccc1NS(=O)(=O)c1cccc(N)c1	-0.96	i	i	-7	i	i
COc1ccc(/C=C2\SC(=O)N(CC(=O)NCCCn3ccnc3)C2=O)cc1	-0.24	i	7*	-7	i	i
CCS(=O)(=O)c1ccc(O)c(NC(=O)c2ccc(S(=O)(=O)N3CCCCCC3)cc2)c1	.	i	.	.	.	.
Cc1ccc(NC(=O)COC(=O)C(CC(C)C)N2C(=O)C3CC=CCC3C2=O)c(C)c1 (centres undefined)	-0.05	i	i	-21	i	i
Cc1cc(F)ccc1S(=O)(=O)Nc1ccccc1C(=O)NCc1ccccn1	-0.92	i	i	-17	i	i
O=C(Nc1ccc(Cl)cc1)N1CCCN(Cc2ccc(F)cc2)C1	-4.5*	i	i	-14	i	i
Cc1ccc(NCCC(=O)c2cccc([N+](=O)[O-])c2)cc1	0.7	i	9*	-11	i	i
COC(=O)c1c(NC(=O)CCNCc2ccco2)sc2c1CCC2	-8.1*	i	i	-10	i	i
CCC(=O)N1N=C(c2cccs2)CC1c1ccc(C)cc1 (centres undefined)	0.8	i	i	5.1*	i	i
CC(C)C(=O)Nc1ccc2c(c1)nc(CCN1CCN(c3ccccn3)CC1)n2C	-1.4	i	i	-6	i	i
Cc1ccc(C)c(N=Nc2ccc(O)c3ncccc23)c1	0.98	i	i	-6	i	i
C/C(=N/Nc1nc(C)c(C)s1)c1cccc([N+](=O)[O-])c1	-0.61	i	i	-7	i	i
O=C(COC(=O)C1CC(=O)N(Cc2ccco2)C1)c1ccc(OC(=O)c2ccccc2)cc1 (centres undefined)	-6.2*	i	i	-5	i	i
CCc1cc2c(-c3ccccc3)cc(=O)oc2cc1OCC(C)=O	1.3	i	i	-5	i	i
CN(CCc1ccccc1)C1CCCN(S(=O)(=O)c2cccc(F)c2)C1 (centres undefined)	-2.5	i	i	-1	i	i
CCOC(=O)C1C(=O)C=C(c2ccc(C)cc2)CC1c1ccccc1 (centres undefined)	2.7	i	i	-16	i	i
O=C(Nc1cccc([N+](=O)[O-])c1)Nc1cccs1	1.2	i	8*	-32	i	i
CCN1CCN(S(=O)(=O)c2ccc(Cl)c(C(=O)N(CCc3ccccc3)Cc3ccccc3)c2)CC1	.	i	.	.	.	.

Screening data: PubChem, Johns Hopkins Ion Channel Center
